The species named for one test is Mus musculus. As to the kind of experiment: Inhibition of NF-kB signaling pathway in C57BL/6 mouse bone marrow derived macrophages assessed as reduction in LPS-induced IL-6 gene expression at 10 to 100 uM preincubated for 30 mins followed by LPS stimulation measured after 4 hrs by qRT-PCR analysis. Put shortly:
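C57BL/6 bone marrow macrophages, differentiated with 20% L-cell medium, were preincubated with compound for 30 min. They were then left untreated or given LPS (1 ng/mL, 4 h). Tnfa, Il6 and Il1b expression was measured by quantitative RT-PCR as 2^-ΔΔCt.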
Background: Real-time PCR tracks product formation cycle by cycle.

Test [1] relates to Rattus norvegicus. Kind of test: Anti-inflammatory activity in DNBS-induced Sprague-Dawley rat colitis model assessed as DNBS-induced TNFalpha levels in colon at 25 mg/kg/day, ig for 6 days simulatneously with 6 days of DNBS-challenge by ELISA (reference value: 5.9 +/- 0.6 pg/mg). Type of test: functional.
Test [2] relates to Rattus norvegicus. Kind of test: Antiinflammatory activity in DNBS-induced Sprague-Dawley rat colitis model assessed as attenuation of DNBS-induced decrease in colonic length administered ig as suspension in olive oil for 6 days simulatneously with 6 days of DNBS-challenge. Type of test: functional.
Test [3] concerns Rattus norvegicus. As to the kind of experiment: Anti-inflammatory activity in DNBS-induced Sprague-Dawley rat colitis model assessed as DNBS-induced IL-1beta levels in colon at 25 mg/kg/day, ig for 6 days simulatneously with 6 days of DNBS-challenge by ELISA (reference value: 22.3 +/- 2.9 ng/mg). The format is functional.
Test [4] addresses NACHT, LRR and PYD domains-containing protein 3 (Homo sapiens) (UniProt Q96P20). As to the kind of experiment: Inhibition of recombinant YFP-tagged NLRP3 (unknown origin) expressed in HEK293 cells co-expressing luciferase at 10 to 100 uM after 24 hrs by BRET assay. The format is cell-based. Put shortly: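 HEK293 cells stably expressing YFP-NLRP3-Luc were grown in DMEM with 10% FCS, plated on poly-L-lysine, and exposed to compound or vehicle (15 h per methods; 24 h per figure legend). Cells were washed, then BRET was read after adding coelenterazine-H (5 µM). Kinetics used nigericin (10 µM) in vehicle or high-K+ (140 mM) buffer. Slopes of three phases were taken; mean ± SEM, n = 5–12.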
(BRET reads energy transfer from a luciferase to a nearby fluorophore.)

The test system of test [5] is Rattus norvegicus. Kind of test: Antiinflammatory activity in DNBS-induced Sprague-Dawley rat colitis model assessed as DNBS-induced macroscopic damage score at 50 mg/kg/day, ig administered as suspension in olive oil for 6 days simulatneously with 6 days of DNBS-challenge (reference value: 8.6 +/- 0.6). The format is functional.

Calls of active or inactive are those of the source. The calls are words filed in the database; no cut-off is given here.

These results are taken from ChEMBL document CHEMBL4014309, “Development of an Acrylate Derivative Targeting the NLRP3 Inflammasome for the Treatment of Inflammatory Bowel Disease” (J Med Chem, 2017).

NACHT, LRR and PYD domains-containing protein 3 (Homo sapiens), sequence (Q96P20 whole entry, the tested form may be a part): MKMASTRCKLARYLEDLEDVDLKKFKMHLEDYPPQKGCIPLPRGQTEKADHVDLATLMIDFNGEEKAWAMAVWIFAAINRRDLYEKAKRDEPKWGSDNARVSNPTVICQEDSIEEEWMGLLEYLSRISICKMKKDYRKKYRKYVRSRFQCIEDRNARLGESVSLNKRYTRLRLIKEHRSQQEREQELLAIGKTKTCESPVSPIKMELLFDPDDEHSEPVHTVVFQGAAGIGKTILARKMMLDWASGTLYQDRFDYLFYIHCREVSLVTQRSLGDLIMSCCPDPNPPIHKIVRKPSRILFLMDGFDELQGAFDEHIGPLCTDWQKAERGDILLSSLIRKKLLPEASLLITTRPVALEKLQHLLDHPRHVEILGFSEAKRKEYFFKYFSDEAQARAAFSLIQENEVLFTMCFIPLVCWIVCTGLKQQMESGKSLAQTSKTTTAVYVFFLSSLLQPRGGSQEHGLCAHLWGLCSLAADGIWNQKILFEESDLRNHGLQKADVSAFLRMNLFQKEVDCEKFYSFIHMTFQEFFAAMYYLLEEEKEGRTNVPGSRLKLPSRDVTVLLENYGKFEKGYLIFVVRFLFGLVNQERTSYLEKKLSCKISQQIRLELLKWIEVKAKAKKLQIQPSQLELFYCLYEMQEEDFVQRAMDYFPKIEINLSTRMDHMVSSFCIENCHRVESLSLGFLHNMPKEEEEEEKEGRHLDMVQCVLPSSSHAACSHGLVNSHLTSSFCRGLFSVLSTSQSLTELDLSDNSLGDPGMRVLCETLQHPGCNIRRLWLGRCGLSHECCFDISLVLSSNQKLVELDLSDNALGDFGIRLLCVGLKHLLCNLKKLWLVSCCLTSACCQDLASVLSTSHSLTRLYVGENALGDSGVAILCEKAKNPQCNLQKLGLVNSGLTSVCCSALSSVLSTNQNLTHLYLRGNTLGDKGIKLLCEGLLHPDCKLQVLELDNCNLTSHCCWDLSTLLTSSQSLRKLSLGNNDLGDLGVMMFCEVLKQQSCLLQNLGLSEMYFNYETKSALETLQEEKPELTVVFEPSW

Consider `C=C(Cc1ccccc1Cl)C(=O)OCC`, for which the inhibition result (in the test listed under Mus musculus; in test [4]) was “Active” in each case. The results for the Activity in the test with Rattus norvegicus [1], in the test with Rattus norvegicus [2] and in the test on Rattus norvegicus [3] were 3.3 pg/mg, “Dose-dependent effect” and 12.8 ng/mg, respectively. Moreover, the Activity_index in the test with Rattus norvegicus [5] is 2.8.
